The text below walks through data of ChEMBL document CHEMBL4304743, “Discovery of ( E)- N1-(3-Fluorophenyl)- N3-(3-(2-(pyridin-2-yl)vinyl)-1 H-indazol-6-yl)malonamide (CHMFL-KIT-033) as a Novel c-KIT T670I Mutant Selective Kinase Inhibitor for Gastrointestinal Stromal Tumors (GISTs)” (J Med Chem, 2019).

The source made the active and inactive calls. The rule behind the calls is not given here.

The GI50 is the concentration giving 50% growth inhibition. One may read the IC50 as the concentration that inhibits the measured activity by half. A lower IC50 goes with higher potency. As usually defined, the AUC(0-inf) is the area under the concentration-time curve extrapolated to infinity. Broadly, the Tmax is the time from dosing to the highest level. As usually defined, the Cmax is the peak of the concentration-time curve.

Data set [1] relates to Mast/stem cell growth factor receptor Kit (Homo sapiens), P10721 [UNDEFINED MUTATION]. Nature of the data set: Inhibition of c-KIT 560 to 578 deletion mutant in human GISTT1 cells assessed as reduction in S6 phosphorylation at S235/S236 residue at 0.1 uM to 3 uM after 1 hr by Western blot analysis. Format: cell-based. The method, boiled down:
(§1)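 Serial compound dilutions applied for 1 h to GIST-T1, GIST-T1-T670I (CRISPR/Cas9 T670I knock-in, clone confirmed by Sanger sequencing) or GIST-5R cells in DMEM with 10% FBS. Cells then lysed and phospho-proteins detected by standard Western blotting.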
(In western blotting, separated proteins are transferred to a membrane and probed.)

The next data set concerns GIST882. Description: Antiproliferative activity against human GIST882 cells harboring c-KIT K642E mutant incubated for 72 hrs by CCK8 assay. Format: functional. As to conditions: GIST882, 72 h. The method, boiled down: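 Adherent GIST cells seeded at 1.5-5 × 10^4 cells/mL and left overnight at 37 °C, 5% CO2. Medium then replaced with medium holding serial compound dilutions; 72 h incubation. Viability by CCK-8, absorbance at 450 nm, normalized to DMSO control; GI50 from dose-response fit.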
A general note: Tetrazolium assays rely on reduction of a dye to a coloured formazan, in cell work by metabolically active cells.

Data set [2] has as its system Mast/stem cell growth factor receptor Kit (Homo sapiens), P10721 [UNDEFINED MUTATION]. Nature of the data set: Inhibition of c-KIT 560 to 578 deletion/T670I double mutant in human GIST5R cells assessed as reduction in c-KIT autophosphorylation at Y823 residue at 0.1 uM to 3 uM after 1 hr by Western blot analysis. In kind it is cell-based. The method, boiled down:
as §1

Data set [3] shares this test system. Description: Inhibition of c-KIT 560 to 578 deletion/T670I double mutant in human GISTT1 cells assessed as reduction in STAT3 phosphorylation after 1 hr by Western blot analysis. In kind it is cell-based. The method, boiled down: as §1
Another data set is filed under the species Homo sapiens. Description: Induction of apoptosis in human GIST5R cells harboring c-KIT 560 to 578 deletion/T670I double mutant assessed as increase in cleaved PARP level after 24 hrs by Western blot analysis. Format: functional, cell-based. The method, boiled down:
(§2)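 GIST cells grown in DMEM with 10% FBS, treated 24 h with serially diluted compound; apoptosis read by Western blot for PARP, with GAPDH as loading control.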

Data set [4] has as its system GISTT1. Nature of the data set: Induction of apoptosis in human GISTT1 cells harboring c-KIT 560 to 578 deletion mutant assessed as increase in cleaved PARP level after 24 hrs by Western blot analysis. Format: functional, cell-based. The method, boiled down:
as §2

For data set [5], the system named is Mast/stem cell growth factor receptor Kit (Homo sapiens), P10721 [A829P]. Description: Inhibition of TEL fused c-KIT A829P mutant (unknown origin) transfected in mouse BAF3 cells assessed as growth inhibition after 72 hrs by CCK8 assay. In kind it is cell-based. The method, boiled down: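 Tel-c-KIT-transformed BaF3 lines (IL-3 independent) kept in RPMI 1640 with 10% FBS, 2% L-glutamine and pen/strep. Cells at 1.5 to 5 × 10^4 cells/mL mixed with graded compound and incubated 72 h at 37 °C, 5% CO2. Viability by CCK-8 absorbance at 450 nm, normalized to DMSO. GI50 from dose–response fit.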

Data set [6] deals with Platelet-derived growth factor receptor beta (Homo sapiens, UniProt P09619). Description: Inhibition of wild-type human partial length PDGFRB (V582 to Y1009 residues) expressed in bacterial expression system after 1 hr by Z-LYTE assay.
A short description of data set [7]: Apparent clearance in mouse at 10 mg/kg, po measured after 5 to 720 mins by LC-tandem mass spectrometry analysis. In kind it is ADME, organism-based. The following applies: in vivo, read-out: CL(app) (converted). The method, boiled down: (§3)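 Mice dosed 1 mg/kg i.v. or 10 mg/kg p.o.; plasma drug levels by LC-MS/MS, parameters by noncompartmental analysis; values not from triplicate testing.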

Data set [8] deals with Serine/threonine-protein kinase Nek1 (Homo sapiens, UniProt Q96PY6). Description: Inhibition of wild-type human partial length NEK1 (M1 to K278 residues) expressed in bacterial expression system after 1 hr by Z-LYTE assay.
The nature of data set [9]: AUC (0 to infinity) in mouse at 10 mg/kg, po measured after 5 to 720 mins by LC-tandem mass spectrometry analysis. The following applies: in vivo. More on the design: dose 10 mg/kg, route oral, time infinity. Format: ADME, organism-based. The method, boiled down:
as §3

The nature of data set [10]: Tmax in Sprague-Dawley rat at 10 mg/kg, po measured after 5 to 720 mins by LC-tandem mass spectrometry analysis. The following applies: in vivo. In kind it is ADME, organism-based. The method, boiled down: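 Male Sprague–Dawley rats (190-210 g), fasted 12 h, given 1 mg/kg i.v. or 10 mg/kg p.o. in DMSO/5% glucose water (1:9). Blood sampled at 2–720 min (i.v.) or 5–720 min (p.o.). Plasma proteins precipitated with methanol using caffeine internal standard, then LC-MS/MS. Noncompartmental analysis; F = AUC0-∞ ratio corrected for dose; triplicate ±SD.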

A short description of data set [11]: Cmax in Sprague-Dawley rat at 10 mg/kg, po measured after 5 to 720 mins by LC-tandem mass spectrometry analysis. As to conditions: in vivo. In kind it is ADME, organism-based. More on the design: dose 10 mg/kg, route oral. The method, boiled down:
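Male Sprague-Dawley rats (190-210 g), fasted 12 h, randomized into two groups: 1 mg/kg i.v. or 10 mg/kg p.o., both formulated in 10% DMSO/90% of 5% glucose water. Blood sampled at 2-720 min (i.v.) or 5-720 min (p.o.). Plasma protein-precipitated with methanol, caffeine internal standard, LC-MS/MS. Noncompartmental analysis; triplicate, ±SD.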

Data set [12] deals with Mast/stem cell growth factor receptor Kit (Homo sapiens), P10721 [UNDEFINED MUTATION]. Nature of the data set: Inhibition of c-KIT 560 to 578 deletion/T670I double mutant in human GISTT1 cells assessed as reduction in c-KIT autophosphorylation at Y703 residue at 0.1 uM to 3 uM after 1 hr by Western blot analysis. In kind it is cell-based. The method, boiled down: as §1

The next data set deals with Mus musculus. Description: Inhibition of c-KIT phosphorylation at Y703 residue in tumor of human GIST5R cells xenografted in nude mouse at 100 mg/kg, po administered as single dose and measured at 2 hrs. Format: functional, organism-based. The method, boiled down:
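Female nu/nu mice bearing subcutaneous GIST-5R xenografts (cells in Matrigel, right flank) given one oral gavage dose of 100 mg/kg in HKI suspension (0.5% methocellulose/0.4% Tween80 in ddH2O). Tumors collected over a 2 h time course; p-c-KIT, p-ERK and p-AKT assessed by Western blot; plasma drug levels monitored in parallel.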
A general note: In xenograft studies the graft and the host belong to different species.

Data set [13] deals with GISTT1. Nature of the data set: Induction of apoptosis in human GISTT1 cells harboring c-KIT 560 to 578 deletion/T670I double mutant assessed as increase in cleaved caspase level after 24 hrs by Western blot analysis. Format: functional, cell-based.
The test system of data set [14] is Mast/stem cell growth factor receptor Kit (Homo sapiens), P10721 [UNDEFINED MUTATION]. Description: Inhibition of c-KIT 560 to 578 deletion mutant in human GISTT1 cells assessed as reduction in ERK phosphorylation at T202/Y204 residue at 0.1 uM to 3 uM after 1 hr by Western blot analysis. Format: cell-based. The method, boiled down: as §1
The target of data set [15] is Mast/stem cell growth factor receptor Kit (Homo sapiens, UniProt P10721). Description: Inhibition of wild-type His-tagged c-KIT (unknown origin) expressed in baculovirus infected sf9 cells pre-incubated for 60 mins followed by ATP addition and measured after 1 hr by Z-LYTE assay.
In data set [16] the target is Serine/threonine-protein kinase 25 (Homo sapiens, UniProt O00506). Description: Inhibition of wild-type human partial length STK25 (V14 to H295 residues) expressed in bacterial expression system after 1 hr by Z-LYTE assay.
For data set [17], the system named is Mast/stem cell growth factor receptor Kit (Homo sapiens), P10721 [UNDEFINED MUTATION]. Description: Inhibition of c-KIT 560 to 578 deletion/T670I double mutant in human GISTT1 cells assessed as reduction in c-KIT autophosphorylation at Y719 residue at 0.1 uM to 3 uM after 1 hr by Western blot analysis. In kind it is cell-based. The method, boiled down:
as §1

Chain of Mast/stem cell growth factor receptor Kit (Homo sapiens), P10721 [UNDEFINED MUTATION] (P10721 whole entry, looked up, stated change not applied): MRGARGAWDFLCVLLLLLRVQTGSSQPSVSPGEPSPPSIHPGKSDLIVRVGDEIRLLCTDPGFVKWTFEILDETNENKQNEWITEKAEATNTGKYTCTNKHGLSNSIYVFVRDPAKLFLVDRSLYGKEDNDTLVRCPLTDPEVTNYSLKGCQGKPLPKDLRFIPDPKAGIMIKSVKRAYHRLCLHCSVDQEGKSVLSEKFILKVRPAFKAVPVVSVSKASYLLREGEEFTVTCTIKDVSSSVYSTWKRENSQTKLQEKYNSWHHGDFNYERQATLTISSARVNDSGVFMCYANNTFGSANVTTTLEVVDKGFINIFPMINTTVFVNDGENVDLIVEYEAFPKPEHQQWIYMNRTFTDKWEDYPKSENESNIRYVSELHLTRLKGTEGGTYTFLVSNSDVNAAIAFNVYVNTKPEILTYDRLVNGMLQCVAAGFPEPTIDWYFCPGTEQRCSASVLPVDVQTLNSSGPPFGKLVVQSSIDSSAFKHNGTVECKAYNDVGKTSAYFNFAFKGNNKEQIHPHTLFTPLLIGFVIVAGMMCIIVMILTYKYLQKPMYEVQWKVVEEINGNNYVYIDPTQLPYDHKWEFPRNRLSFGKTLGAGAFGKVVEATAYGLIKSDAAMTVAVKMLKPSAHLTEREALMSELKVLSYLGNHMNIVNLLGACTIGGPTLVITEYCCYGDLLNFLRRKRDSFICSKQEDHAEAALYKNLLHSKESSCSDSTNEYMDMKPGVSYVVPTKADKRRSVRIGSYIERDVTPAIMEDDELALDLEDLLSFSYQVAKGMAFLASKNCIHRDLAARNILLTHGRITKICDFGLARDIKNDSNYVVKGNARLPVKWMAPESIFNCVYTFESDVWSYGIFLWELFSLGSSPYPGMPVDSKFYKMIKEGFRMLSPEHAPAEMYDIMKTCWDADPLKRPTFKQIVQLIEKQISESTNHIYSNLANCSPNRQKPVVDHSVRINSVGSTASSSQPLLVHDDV
Chain of Platelet-derived growth factor receptor beta (P09619 whole entry, the tested form may be a part): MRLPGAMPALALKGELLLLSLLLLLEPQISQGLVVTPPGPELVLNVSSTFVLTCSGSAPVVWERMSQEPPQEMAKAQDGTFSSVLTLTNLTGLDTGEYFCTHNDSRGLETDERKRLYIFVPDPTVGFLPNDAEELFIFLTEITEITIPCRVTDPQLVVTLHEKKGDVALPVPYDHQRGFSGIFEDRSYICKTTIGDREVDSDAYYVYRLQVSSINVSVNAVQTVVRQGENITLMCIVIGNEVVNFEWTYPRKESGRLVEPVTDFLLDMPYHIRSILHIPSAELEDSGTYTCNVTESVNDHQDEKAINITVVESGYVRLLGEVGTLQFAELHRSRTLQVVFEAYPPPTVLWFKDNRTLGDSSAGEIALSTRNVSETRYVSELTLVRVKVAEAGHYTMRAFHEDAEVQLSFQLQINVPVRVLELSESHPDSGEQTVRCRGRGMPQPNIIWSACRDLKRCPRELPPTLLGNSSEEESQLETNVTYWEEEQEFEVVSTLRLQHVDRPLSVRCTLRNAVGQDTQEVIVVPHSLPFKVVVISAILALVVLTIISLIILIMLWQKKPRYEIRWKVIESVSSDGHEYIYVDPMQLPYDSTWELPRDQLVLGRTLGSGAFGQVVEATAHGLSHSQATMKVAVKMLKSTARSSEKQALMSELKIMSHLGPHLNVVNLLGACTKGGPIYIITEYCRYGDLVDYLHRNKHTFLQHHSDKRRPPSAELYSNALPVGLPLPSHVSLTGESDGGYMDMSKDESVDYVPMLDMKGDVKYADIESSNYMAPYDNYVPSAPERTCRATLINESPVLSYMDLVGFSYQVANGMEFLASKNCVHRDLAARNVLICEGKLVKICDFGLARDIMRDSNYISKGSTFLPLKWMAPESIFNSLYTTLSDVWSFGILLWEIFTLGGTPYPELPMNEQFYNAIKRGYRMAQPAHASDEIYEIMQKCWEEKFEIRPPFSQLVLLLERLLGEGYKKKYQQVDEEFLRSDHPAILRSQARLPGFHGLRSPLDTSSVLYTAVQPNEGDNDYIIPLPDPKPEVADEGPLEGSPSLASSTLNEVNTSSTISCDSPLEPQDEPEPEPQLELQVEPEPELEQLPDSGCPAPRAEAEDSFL
Chain of Serine/threonine-protein kinase Nek1 (Q96PY6 whole entry, the tested form may be a part): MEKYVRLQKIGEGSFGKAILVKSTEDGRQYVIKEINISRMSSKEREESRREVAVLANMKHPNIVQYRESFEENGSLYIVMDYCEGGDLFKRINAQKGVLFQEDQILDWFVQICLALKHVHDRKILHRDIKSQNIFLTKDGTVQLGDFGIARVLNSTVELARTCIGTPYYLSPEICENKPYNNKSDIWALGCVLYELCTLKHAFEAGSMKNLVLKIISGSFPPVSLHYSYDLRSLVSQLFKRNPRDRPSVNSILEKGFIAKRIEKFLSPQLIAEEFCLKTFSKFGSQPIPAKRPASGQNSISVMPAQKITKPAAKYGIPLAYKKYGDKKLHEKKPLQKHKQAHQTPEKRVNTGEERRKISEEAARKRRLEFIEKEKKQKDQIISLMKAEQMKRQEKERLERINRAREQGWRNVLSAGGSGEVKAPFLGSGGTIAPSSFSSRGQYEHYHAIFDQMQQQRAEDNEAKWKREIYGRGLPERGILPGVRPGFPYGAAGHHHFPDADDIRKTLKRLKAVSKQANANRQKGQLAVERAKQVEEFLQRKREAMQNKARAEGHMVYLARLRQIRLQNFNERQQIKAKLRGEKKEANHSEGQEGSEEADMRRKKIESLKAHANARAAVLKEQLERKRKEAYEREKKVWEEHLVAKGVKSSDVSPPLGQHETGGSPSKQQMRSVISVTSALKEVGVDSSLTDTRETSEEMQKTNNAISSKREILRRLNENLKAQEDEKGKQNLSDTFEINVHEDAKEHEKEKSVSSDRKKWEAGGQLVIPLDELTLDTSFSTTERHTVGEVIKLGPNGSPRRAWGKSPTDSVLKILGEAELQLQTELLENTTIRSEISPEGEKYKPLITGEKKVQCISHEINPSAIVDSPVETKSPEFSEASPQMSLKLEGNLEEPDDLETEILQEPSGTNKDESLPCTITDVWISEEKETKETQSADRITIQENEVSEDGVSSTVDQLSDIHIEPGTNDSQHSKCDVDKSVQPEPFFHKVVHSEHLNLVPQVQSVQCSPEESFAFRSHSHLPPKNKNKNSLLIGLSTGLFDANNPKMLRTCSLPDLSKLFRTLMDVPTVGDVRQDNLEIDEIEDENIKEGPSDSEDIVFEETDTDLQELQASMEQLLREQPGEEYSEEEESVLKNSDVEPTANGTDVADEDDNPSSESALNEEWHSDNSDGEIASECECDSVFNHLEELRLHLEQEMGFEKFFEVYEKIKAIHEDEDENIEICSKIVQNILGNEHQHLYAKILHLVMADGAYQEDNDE
Chain of Mast/stem cell growth factor receptor Kit (Homo sapiens), P10721 [A829P] (P10721 whole entry A829P, the tested form may be a part): as the sequence (P10721 whole entry, looked up, stated change not applied) above, with A829P counted along it
Chain of Serine/threonine-protein kinase 25 (O00506 whole entry, the tested form may be a part): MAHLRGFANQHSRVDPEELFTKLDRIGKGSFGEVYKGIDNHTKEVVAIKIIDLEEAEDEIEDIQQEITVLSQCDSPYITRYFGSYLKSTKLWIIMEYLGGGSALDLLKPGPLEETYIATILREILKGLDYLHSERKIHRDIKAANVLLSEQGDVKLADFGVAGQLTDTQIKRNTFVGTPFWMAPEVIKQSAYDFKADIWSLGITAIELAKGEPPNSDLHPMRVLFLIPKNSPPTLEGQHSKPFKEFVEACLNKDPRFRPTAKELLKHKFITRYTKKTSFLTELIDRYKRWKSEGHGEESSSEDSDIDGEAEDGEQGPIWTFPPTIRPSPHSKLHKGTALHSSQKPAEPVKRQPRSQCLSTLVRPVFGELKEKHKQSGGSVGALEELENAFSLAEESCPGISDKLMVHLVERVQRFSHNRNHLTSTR
Chain of Mast/stem cell growth factor receptor Kit (P10721 whole entry, the tested form may be a part): as the sequence (P10721 whole entry, looked up, stated change not applied) above

As for `O=C(CC(=O)Nc1ccc2c(/C=C/c3ccccn3)n[nH]c2c1)Nc1cccc(F)c1`, the inhibition result (in data set [1]; in data set [2]; in [12]; with Mus musculus; in data set [14]; in data set [17]) was “Active” in each case. Moreover, the GI50 is 296 nM in the data set with GIST882 and 6000 nM in data set [5]. The inhibition result in data set [3] was “Dose-dependent effect”. The Activity result in the data set filed under Homo sapiens, with GISTT1 [4] and in the data set on GISTT1 [13] was “Dose-dependent effect” each time. Moreover, the IC50 in data set [6] is 2080 nM; in data set [8], over 10000 nM; in data set [15] it was 536 nM; in data set [16], over 10000 nM. Moreover, the CL/F in [7] is 113 mL/min/kg. In data set [9], the AUC(0-inf) amounted to 1480 ng·h/mL. The Tmax in [10] is 1.7 h. The same compound displayed a Cmax in data set [11] of 97.1 ng/mL.
